1 compound from ChEMBL document CHEMBL3425449, “Identification of MK-8133: An orexin-2 selective receptor antagonist with favorable development properties” (Bioorg Med Chem Lett, 2015) can be followed below.

Converted amounts (≈) assume the structure as drawn. Some results are limits rather than exact numbers.

One series deals with CHO-K1. Put plainly: Selectivity index, ratio of IC50 for human OX1R expressed in CHOK1 cells to IC50 for human OX2R expressed in CHOK1 cells by FLIPR assay. In kind it is cell-based. The gist of the method:
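Ratio of OX1R FLIPR IC50 to OX2R FLIPR IC50. Both come from Ca2+-flux assays on human orexin receptors expressed in CHO-K1 cells, each averaged over n ≥ 2 experiments.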

A short description of series [1]: Intrinsic clearance in human microsomes. In kind it is ADME, Microsome.
The nature of series [2]: Solubility of the compound at pH 7. The class given is physicochemical. To be noted: buffer, read-out: solubility.
The nature of series [3]: Lipophilicity, log D of the compound by HPLC method. The class given is physicochemical. To be noted: read-out: logD.
For series [4], the system named is Plasma. Kind of series: Stability in rat plasma. In kind it is ADME, cell-free.
The target of series [5] is T1, Orexin/Hypocretin receptor type 1 (Homo sapiens, UniProt O43613).
T1 sequence (O43613 whole entry): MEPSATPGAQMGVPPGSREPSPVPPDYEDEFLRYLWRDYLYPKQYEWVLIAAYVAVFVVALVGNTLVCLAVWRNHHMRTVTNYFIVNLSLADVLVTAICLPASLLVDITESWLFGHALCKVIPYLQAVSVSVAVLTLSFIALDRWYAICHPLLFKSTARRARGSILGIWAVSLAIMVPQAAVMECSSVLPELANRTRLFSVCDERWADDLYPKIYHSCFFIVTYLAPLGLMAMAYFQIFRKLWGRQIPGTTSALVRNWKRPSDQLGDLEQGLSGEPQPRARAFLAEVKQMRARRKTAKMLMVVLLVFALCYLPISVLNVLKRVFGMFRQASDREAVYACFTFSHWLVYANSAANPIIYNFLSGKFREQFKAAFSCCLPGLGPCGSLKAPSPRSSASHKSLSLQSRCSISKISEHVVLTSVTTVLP
Kind of series: Antagonist activity against human OX1R expressed in CHOK1 cells assessed as inhibition of orexin A-induced […] Ca2+ mobilization by FLIPR assay. In kind it is functional, cell-based, CHO-K1. The gist of the method:
(§1)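 Cell-based FLIPR assay measuring Ca2+ flux as the functional read-out of orexin receptor antagonism. Target is the human orexin receptor expressed in CHO-K1 cells.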
(Calcium assays in cells follow changes in intracellular calcium, usually with a dye or a luminescent sensor.)

The next series concerns the target T2, Orexin receptor type 2 (Homo sapiens, UniProt O43614).
T2 sequence (O43614 whole entry): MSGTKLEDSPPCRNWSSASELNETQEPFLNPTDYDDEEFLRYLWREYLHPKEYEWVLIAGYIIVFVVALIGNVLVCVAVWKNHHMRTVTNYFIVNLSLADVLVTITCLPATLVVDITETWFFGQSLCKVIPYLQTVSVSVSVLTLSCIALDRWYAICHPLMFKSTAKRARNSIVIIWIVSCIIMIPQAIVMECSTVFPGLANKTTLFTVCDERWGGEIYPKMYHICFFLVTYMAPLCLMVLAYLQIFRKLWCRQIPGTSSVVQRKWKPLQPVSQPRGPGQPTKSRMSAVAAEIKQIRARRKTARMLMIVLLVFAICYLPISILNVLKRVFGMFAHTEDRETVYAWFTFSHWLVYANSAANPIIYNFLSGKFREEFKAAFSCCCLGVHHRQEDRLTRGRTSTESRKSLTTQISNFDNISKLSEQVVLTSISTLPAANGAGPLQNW
Put plainly: Antagonist activity against human OX2R expressed in CHOK1 cells assessed as inhibition of orexin A-induced […] Ca2+ mobilization by FLIPR assay. The class given is functional, cell-based, CHO-K1. A digest of the protocol:
as §1

Series [6] has as its system Plasma. Kind of series: Stability in human plasma. The class given is ADME, cell-free.

What is called CLint scaled is the capacity of the preparation to metabolise the compound, expressed as a volume cleared per time. A high value points to faster metabolism. Broadly, the solubility is the concentration that dissolves in the medium under given conditions. A word on the logD: it is lipophilicity at a set pH, counting ionised and neutral species. As usually defined, the IC50 is the concentration needed to halve the response being measured. Turning to `COC(=O)c1ccccc1C(=O)N1C[C@H](Oc2cc(C#N)ccn2)CC[C@H]1C`, the Ratio IC50 with CHO-K1 is above 490. This compound registered a CLint scaled in series [1] below 16 mL/min/kg. Further, the solubility in series [2] is 151 µM (≈ 57.3 µg/mL). The logD in series [3] stood at 2.9. In addition, the Stability entry in the series on Plasma [4] and in the series on Plasma [6] was “Unstable” each time. For the same compound, the IC50 was found to be 10 µM in series [5] and 0.021 µM on Orexin receptor type 2.
